Where “and” joins values, the source holds several entries; their conditions need not be identical. Equal values may be shown once.
Assays:
[1] = biological target: T1, C-C chemokine receptor type 3 (Homo sapiens, UniProt P51677); test: (§1) In vitro binding activity against C-C chemokine receptor type 3 using [35S]GTP-gamma-S, as radioligand; assay type: functional
T1 sequence (P51677 whole entry): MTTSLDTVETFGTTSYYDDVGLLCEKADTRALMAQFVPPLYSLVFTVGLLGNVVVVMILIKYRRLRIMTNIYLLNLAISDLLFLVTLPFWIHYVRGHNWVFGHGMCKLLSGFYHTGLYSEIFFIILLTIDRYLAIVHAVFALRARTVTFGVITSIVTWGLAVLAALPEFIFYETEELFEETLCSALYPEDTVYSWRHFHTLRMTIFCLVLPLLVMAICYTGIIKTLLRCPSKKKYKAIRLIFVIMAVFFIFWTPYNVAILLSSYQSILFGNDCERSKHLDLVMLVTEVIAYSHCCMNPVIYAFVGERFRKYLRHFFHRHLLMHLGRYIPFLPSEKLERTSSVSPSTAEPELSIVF

[2] = biological target: T2, C-C chemokine receptor type 3 (Homo sapiens) (UniProt P51677); test: In vitro percent inhibition against C-C chemokine receptor type 3 using [35S]GTP-gamma-S, as radioligand; at 1 uM; assay type: functional
T2 sequence (whole entry): T1 sequence (P51677 whole entry)

[3] = biological target: T2, C-C chemokine receptor type 3 (Homo sapiens); test: In vitro percent inhibition against C-C chemokine receptor type 3 using [35S]GTP-gamma-S, as radioligand at 1 uM; assay type: functional
[4] = biological target: T2, C-C chemokine receptor type 3 (Homo sapiens); test: In vitro percent increase over basal binding of [35S]-GTP-gamma S against C-C chemokine receptor type 3 at 10 uM; assay type: functional
Summary of the method: (§2)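 [³⁵S]GTPγS binding to CCR3 receptor-membrane preparations in excess GDP, testing for agonism. E_max % is the percent rise over basal [³⁵S]GTPγS binding at 10 μM compound, expressed as a percent of the maximal response to 100 nM eotaxin.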

[5] = In vivo Area under curve in rat at 3 mg/kg after IV administration; assay type: ADME, organism-based; parameters: dose 3 mg/kg, route intravenous
[6] = Inhibitory concentration against CREM 3 cell line using calcium flux assay at 37 C at 7.4 pH with compound dissolved in DMSO; assay type: functional, cell-based; conditions: CREM3
Summary of the method: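 CREM3 cells (rat Y3 line transfected with human CCR3) were used at 37 °C. Compounds were dissolved in DMSO and diluted in pH 7.4 HBSS containing HEPES, BSA and probenecid.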

[7] = biological target: T2, C-C chemokine receptor type 3 (Homo sapiens); test: In vitro percent increase over basal binding of [35S]-GTP-gamma S against C-C chemokine receptor type 3; assay type: functional; summary of the method: as §2
[8] = biological target: T2, C-C chemokine receptor type 3 (Homo sapiens); test: In vitro binding activity against C-C chemokine receptor type 3 using [35S]GTP-gamma-S, as radioligand at 1 uM; assay type: functional
[9] = biological target: T2, C-C chemokine receptor type 3 (Homo sapiens); test: as §1; assay type: functional; conditions: concentration not given here

Row | SMILES | Ki [1] | other results
1 | O=C(NCC1CCCN(C2CCN(C(=O)Cc3ccc(Cl)c(Cl)c3)CC2)C1)c1ccc2ncccc2c1 (stereo not drawn) | 0.767 µM | 
2 | Cc1ccccc1C(=O)NCC1CCCN(C2CCN(Cc3ccc(Cl)c(Cl)c3)CC2)C1 (stereo not drawn) | 0.06 µM | 
3 | O=C(NCC1CCCN(C2CCN(Cc3ccc(Cl)c(Cl)c3)CC2)C1)c1ccc2[nH]ccc2c1 (stereo not drawn) | 0.029 µM | 
4 | O=C(NCC1CCCN(C2CCN(C(=O)c3ccc(Cl)c(Cl)c3)CC2)C1)c1ccc2ncccc2c1 (stereo not drawn) |  | inhibition [2]: 20%
5 | Cc1ccccc1CC(=O)NCC1CCCN(C2CCN(Cc3ccc(Cl)c(Cl)c3)CC2)C1 (stereo not drawn) | 0.086 µM | 
6 | O=C(Nc1ccc(Cl)c(Cl)c1)NN1CCC(N2CCCC(CNC(=O)c3ccc4ncccc4c3)C2)CC1 (stereo not drawn) |  | inhibition [3]: 6%
7 | O=C(NCC1CCCN(C2CCN(CC3CCCCC3)CC2)C1)c1ccc2ncccc2c1 (stereo not drawn) |  | inhibition [3]: 17%
8 | O=C(NCC1CCCN(C2CCN(Cc3ccc(Cl)c(Cl)c3)CC2)C1)c1ccc2ncccc2c1 (stereo not drawn) | 0.023 µM | Emax [4]: -7%; AUC [5]: 264 ng·h/mL; IC50 [6]: 0.215 µM
9 | CC(c1ccc(Cl)c(Cl)c1)N1CCC(N2CCCC(CNC(=O)c3ccc4ncccc4c3)C2)CC1 (stereo not drawn) | 0.074 µM | Emax [4]: -12%
10 | CC1CN(Cc2ccc(Cl)c(Cl)c2)CCC1N1CCCC(CNC(=O)c2ccc3ncccc3c2)C1 (stereo not drawn) | 0.0073 µM | Emax [7]: 96%
11 | O=C(NCC1CCCN(C2CCN(Cc3cc(Cl)ccc3Cl)CC2)C1)c1ccc2ncccc2c1 (stereo not drawn) | 0.391 µM | Emax [4]: 45%
12 | CC(=O)NCC1CCCN(C2CCN(Cc3ccc(Cl)c(Cl)c3)CC2)C1 (stereo not drawn) | 0.533 µM | 
13 | CC1(N2CCCC(CNC(=O)c3ccc4ncccc4c3)C2)CCN(Cc2ccc(Cl)c(Cl)c2)CC1 (stereo not drawn) | 0.05 µM | Emax [7]: 8%
14 | O=C(NCC1CCCN(C2CCN(Cc3ccc(Cl)c(Cl)c3)CC2)C1)c1ccc2ccccc2c1 (stereo not drawn) | 0.048 µM | 
15 | O=C(NCC1CCCN(C2CCN(Cc3ccc(Cl)cc3)CC2)C1)c1ccc2ncccc2c1 (stereo not drawn) | 0.095 µM | Emax [4]: -8%
16 | O=C(NCC1CCCN(C2CCN(Cc3cc(Cl)cc(Cl)c3)CC2)C1)c1ccc2ncccc2c1 (stereo not drawn) | 0.398 µM | Emax [4]: 45%
17 | O=C(NCC1CCCN(C2CCN(Cc3ccc(Cl)c(Cl)c3)CC2)C1)c1cccc2ccccc12 (stereo not drawn) | 0.058 µM | 
18 | O=C(NCC1CCCN(C2CCN(Cc3ccc(Cl)c(Cl)c3)CC2)C1)c1cccc2cccnc12 (stereo not drawn) | 0.03 µM and 0.036 µM | 
19 | O=C(NCC1CCCN(C2CCN(Cc3ccc(Cl)c(Cl)c3)CC2)C1)c1ccc2nc[nH]c2c1 (stereo not drawn) | 0.047 µM | 
20 | O=C(NCC1CCCN(C2CCN(Cc3ccc(Cl)c(Cl)c3)CC2)C1)c1cccc2[nH]ccc12 (stereo not drawn) | 0.036 µM | 
21 | O=C(NCC1CCCN(C2CCN(CCc3ccc(Cl)c(Cl)c3)CC2)C1)c1ccc2ncccc2c1 (stereo not drawn) | 0.18 µM | Emax [4]: 2%
22 | O=C(NCC1CCCN(C2CCN(Cc3ccc(Cl)c(Cl)c3)CC2)C1)c1ccnc2ccccc12 (stereo not drawn) | 0.08 µM | 
23 | O=C(NCC1CCCN(C2CCN(Cc3ccccc3Cl)CC2)C1)c1ccc2ncccc2c1 (stereo not drawn) |  | inhibition [8]: 36%
24 | O=C(NCC1CCCN(C2CCN(Cc3ccc(Cl)c(Cl)c3)CC2)C1)c1cnnc2ccccc12 (stereo not drawn) | 0.099 µM | 
25 | O=C(NCC1CCCN(C2CCN(Cc3ccc(Cl)c(Cl)c3)CC2)C1)C1CCCCC1 (stereo not drawn) | 0.107 µM | 
26 | O=C(NCC1CCCN(C2CCN(Cc3ccc(Cl)c(Cl)c3)CC2)C1)c1nccc2ccccc12 (stereo not drawn) | 0.034 µM | 
27 | COc1ccccc1C(=O)NCC1CCCN(C2CCN(Cc3ccc(Cl)c(Cl)c3)CC2)C1 (stereo not drawn) | 0.092 µM | 
28 | O=C(NCC1CCCN(C2CCN(Cc3ccc(Cl)c(Cl)c3)CC2)C1)c1ccccc1Cl (stereo not drawn) |  | inhibition [9]: 27%

From ChEMBL document CHEMBL1139618, “The synthesis of substituted bipiperidine amide compounds as CCR3 ligands: antagonists versus agonists” (Bioorg Med Chem Lett, 2005)
